We go through 15 compounds from ChEMBL document CHEMBL3351385, “Synthesis and preliminary mechanistic evaluation of 5-(p-tolyl)-1-(quinolin-2-yl)pyrazole-3-carboxylic acid amides with potent antiproliferative activity on human cancer cell lines” (Eur J Med Chem, 2014).

Experiment [1] is described as follows: Cytotoxicity against human HuH7 cells after 72 hrs by SRB assay. Type of experiment: functional, cell-based. The settings on record: Huh-7, 72 h. The gist of the method:
(§1)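 Cells kept in DMEM with 10% FCS and penicillin/streptomycin at 37°C, 5% CO2. 2000–3000 cells/well were seeded, and medium was refreshed the next day. DMSO solutions were added over 2.5–40 µM with matched DMSO-only controls for 72 h. Cells were then TCA-fixed, stained with 0.4% SRB in 1% acetic acid, solubilized in 10 mM Tris pH 8 and read at 515 nm. Data were normalized to DMSO wells and expressed as mean ±SD.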
For orientation: In SRB staining, fixed cells bind dye roughly in proportion to their protein.

The nature of experiment [2]: Cytotoxicity against human HCT116 cells after 72 hrs by SRB assay. Type of experiment: functional, cell-based. To be noted: HCT-116, 72 h. The gist of the method:
as §1

A further experiment has as its system MCF7. The experiment in a line: Cytotoxicity against human MCF7 cells after 72 hrs by SRB assay. Type of experiment: functional, cell-based. The settings on record: MCF7, 72 h. The gist of the method: as §1
Experiment [3] is described as follows: Induction of cell cycle arrest in human HuH7 cells assessed as accumulation at G2/M phase at cytotoxic IC50 level after 48 hrs by propidium iodide staining based FACS method. Type of experiment: functional, Huh-7. The gist of the method: (§2)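 Huh7 cells were seeded at 150,000–300,000 per 100-mm dish and left 24 h. […] Cells were stained with a propidium iodide-containing cell cycle reagent, and subG1, G0/G1, S and G2/M fractions were scored by flow cytometry.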
A general note: In flow cytometry, cells or beads pass a laser one at a time.

Experiment [4] is described as follows: Induction of cell cycle arrest in human Mahlavu cells assessed as accumulation at G0/G1 phase at cytotoxic IC50 level after 48 hrs by propidium iodide staining based FACS method. Type of experiment: functional.
The nature of experiment [5]: Induction of cell cycle arrest in human Mahlavu cells assessed as accumulation at G2/M phase at cytotoxic IC50 level after 48 hrs by propidium iodide staining based FACS method. Format: functional.
Experiment [6] has as its system Huh-7. The experiment in a line: Induction of cell death in human HuH7 cells assessed as DNA fragmentation at cytotoxic IC50 level after 72 hrs by Hoechst 33258 staining based […]. Format: functional. The gist of the method: (§3)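 Cells were washed in cold PBS, fixed 10 min in cold methanol and stained with Hoechst 33258 at 3 µg/mL for 5 min in the dark. Nuclear condensation and fragmentation were examined by fluorescence microscopy at 40×.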

Experiment [7] has as its system Huh-7. In words: Induction of cell death in human HuH7 cells assessed as nuclear condensation at cytotoxic IC50 level after 72 hrs by Hoechst 33258 staining based […]. Type of experiment: functional. The gist of the method: as §3
Experiment [8] relates to Huh-7. The experiment in a line: Induction of cell death in human HuH7 cells assessed as induction of intracytoplasmic vacuoles at cytotoxic IC50 level after 72 hrs by inverted light microscopy. Format: functional, cell-based. The gist of the method: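 They were viewed under an inverted light microscope at 20× for death morphology, including intracytoplasmic vacuoles.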

Experiment [9] in a line: Induction of cell cycle arrest in human HuH7 cells assessed as accumulation at G0/G1 phase at cytotoxic IC50 level after 48 hrs by propidium iodide staining based FACS method. Type of experiment: functional, Huh-7. Put shortly: as §2
Experiment [10] can be described thus: Induction of cell cycle arrest in human HuH7 cells assessed as accumulation at S phase at cytotoxic IC50 level after 48 hrs by propidium iodide staining based FACS method. Type of experiment: functional, Huh-7. The gist of the method: as §2
Experiment [11] is described as follows: Induction of cell cycle arrest in human Mahlavu cells assessed as accumulation at S phase at cytotoxic IC50 level after 48 hrs by propidium iodide staining based FACS method. Type of experiment: functional.
The subject of experiment [12] is Huh-7. The experiment in a line: Induction of autophagy in human HuH7 cells assessed as increase in LC3-2 formation at cytotoxic IC50 level after 72 hrs by Western blotting method. Type of experiment: functional, cell-based. (A western blot detects proteins with antibodies after separation by electrophoresis.)

Structures are written as SMILES. pIC50: −log10 of the molar value. Calls of active or inactive are those of the source. No cut-off for these calls is given here.

In general, pIC50 refers to the negative decadic logarithm of the IC50, by convention in mol/L.

Regarding `CC[C@@]1(O)C(=O)OCc2c1cc1n(c2=O)Cc2cc3ccccc3nc2-1` [CAMPTOTHECIN], the pIC50 is 8.40 in [1], 9.82 in [2] and 9.22 in the experiment on MCF7.
The matching figures for `Cc1ccc(-c2cc(C(=O)Nc3ccc(Cl)nc3Cl)nn2-c2ccc3ccccc3n2)cc1`: 4.85, 5.10 and 4.90.
On the same counts, the results for `COc1ncccc1NC(=O)c1cc(-c2ccc(C)cc2)n(-c2ccc3ccccc3n2)n1` are 5.10, 4.80 and 4.52.
The matching figures for `Cc1ccc(-c2cc(C(=O)N3CCN(c4ccc(C(F)(F)F)cn4)CC3)nn2-c2ccc3ccccc3n2)cc1`: 4.68, 4.77 and 4.35.
As for `Cc1ccc(-c2cc(C(=O)Nc3ccncc3)nn2-c2ccc3ccccc3n2)cc1`, the figures for the pIC50 (in experiment [1]; in experiment [2]; in the experiment on MCF7) were 5.10, 5.09 and 4.81, respectively.
In the case of `Cc1ccc(-c2cc(C(=O)N3CCN(c4ncccc4C(F)(F)F)CC3)nn2-c2ccc3ccccc3n2)cc1`, the pIC50 is 4.90 in [1], 5.01 in experiment [2] and 5.24 in the experiment with MCF7.
The matching figures for `Cc1ccc(-c2cc(C(=O)N3CCN(c4ccccn4)CC3)nn2-c2ccc3ccccc3n2)cc1`: 5.32, 5.29 and 4.92.
The matching figures for `Cc1ccc(-c2cc(C(=O)Nc3ccncc3Br)nn2-c2ccc3ccccc3n2)cc1`: 4.88, 4.81 and 4.96.
`Cc1ccc(-c2cc(C(=O)N3CCN(c4ccncc4)CC3)nn2-c2ccc3ccccc3n2)cc1`: the Activity in [3] was 33%; in experiment [4], 52.9%; in experiment [5], 24.4%; in experiment [9] it was 57.2%; in experiment [10], 7.2%; in experiment [11], 17%. In addition, the negative logarithm of the IC50 (pIC50) in experiment [1] was 5.11; in experiment [2] it was 5.15; with MCF7, 5.33. Also, the outcome in the experiment on Huh-7 [6], with Huh-7 [7], with Huh-7 [8] and in the experiment on Huh-7 [12] was Active.
Take `Cc1ccc(-c2cc(C(=O)NCc3cccnc3)nn2-c2ccc3ccccc3n2)cc1`: the Activity in [3] is on record as 32.3%; in [4], 56.1%; in experiment [5], 28.5%; in experiment [9], 56.1%; in experiment [10] it was 10.5%; in experiment [11] it was 14%. Further, the negative logarithm of the IC50 (pIC50) in experiment [1] is 4.85; in experiment [2], 4.95; with MCF7 it was 4.72. Moreover, the result in the experiment with Huh-7 [6], in the experiment on Huh-7 [7], with Huh-7 [8] and in the experiment with Huh-7 [12] was Active.
For `Cc1ccc(-c2cc(C(=O)N3CCN(c4c(Cl)cncc4Cl)CC3)nn2-c2ccc3ccccc3n2)cc1`, the negative-log IC50 (pIC50) was 5.34 in experiment [1], 5.32 in [2] and 5.01 in the experiment with MCF7.
`Cc1ccc(-c2cc(C(=O)N3CCN(c4cccc(C(F)(F)F)n4)CC3)nn2-c2ccc3ccccc3n2)cc1`: the pIC50 was 4.99 in experiment [1], 5.03 in experiment [2] and 4.94 in the experiment on MCF7.
With `Cc1ccc(-c2cc(C(=O)N3CCN(c4ncccc4C#N)CC3)nn2-c2ccc3ccccc3n2)cc1`, the values for the pIC50 (in experiment [1]; in [2]; in the experiment on MCF7) were 4.67, 4.40 and 4.10, respectively.
On to `Cc1ccc(-c2cc(C(=O)Nc3ncc(Br)cc3Br)nn2-c2ccc3ccccc3n2)cc1`, for which the negative logarithm of the IC50 (pIC50) in experiment [1] was 4.94; in experiment [2], 5.02; in the experiment with MCF7, 4.77.
Take `Cc1ccc(-c2cc(C(=O)N3CCN(c4ncc(C(F)(F)F)cc4Cl)CC3)nn2-c2ccc3ccccc3n2)cc1`: the pIC50 in experiment [1] was 5.10; in experiment [2] it was 4.88; in the experiment on MCF7, 4.32.
